Assay results published in publication PMC4929832 (Nature, 2016).

Columns and labels:
[1] = biological target: CK1-EPSILON (Homo sapiens, UniProt P49674); experiment: kinase panel; type: biochemical
[2] = biological target: ROCK1 (Homo sapiens, UniProt Q13464); experiment: kinase panel; type: biochemical
[3] = biological target: PDK1 (Homo sapiens, UniProt O15530); experiment: kinase panel; type: biochemical
[4] = biological target: GSK-3-ALPHA (Homo sapiens, UniProt P49840); experiment: kinase panel; type: biochemical
GSK-3-ALPHA, sequence (P49840 whole entry): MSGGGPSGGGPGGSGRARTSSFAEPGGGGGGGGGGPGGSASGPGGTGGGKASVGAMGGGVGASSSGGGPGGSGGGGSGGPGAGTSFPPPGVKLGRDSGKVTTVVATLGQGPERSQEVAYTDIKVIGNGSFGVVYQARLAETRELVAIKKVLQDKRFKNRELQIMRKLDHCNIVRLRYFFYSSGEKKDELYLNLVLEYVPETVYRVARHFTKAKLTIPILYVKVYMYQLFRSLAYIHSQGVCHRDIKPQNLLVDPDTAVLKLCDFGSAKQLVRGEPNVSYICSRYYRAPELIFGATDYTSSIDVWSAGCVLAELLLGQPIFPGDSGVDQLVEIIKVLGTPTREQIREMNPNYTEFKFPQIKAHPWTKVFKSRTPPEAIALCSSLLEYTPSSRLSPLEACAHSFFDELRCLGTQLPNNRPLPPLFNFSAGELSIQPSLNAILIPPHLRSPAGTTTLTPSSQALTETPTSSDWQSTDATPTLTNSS

[5] = biological target: PHK-GAMMA1 (Homo sapiens, UniProt Q16816); experiment: kinase panel; type: biochemical
PHK-GAMMA1, sequence (Q16816 whole entry): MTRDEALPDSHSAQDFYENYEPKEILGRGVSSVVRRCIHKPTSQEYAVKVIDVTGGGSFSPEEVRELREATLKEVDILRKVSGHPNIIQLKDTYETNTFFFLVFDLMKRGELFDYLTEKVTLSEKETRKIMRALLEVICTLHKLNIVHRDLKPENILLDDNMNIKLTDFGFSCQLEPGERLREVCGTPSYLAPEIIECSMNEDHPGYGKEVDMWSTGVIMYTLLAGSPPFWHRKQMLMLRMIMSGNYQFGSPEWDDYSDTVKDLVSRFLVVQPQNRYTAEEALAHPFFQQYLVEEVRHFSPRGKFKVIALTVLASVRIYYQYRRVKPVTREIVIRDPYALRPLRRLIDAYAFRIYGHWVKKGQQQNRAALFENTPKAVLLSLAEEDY

[6] = biological target: MEK1 (Homo sapiens, UniProt Q02750); experiment: kinase panel; type: biochemical
[7] = biological target: ARG (Homo sapiens, UniProt P42684); experiment: kinase panel; type: biochemical
[8] = biological target: HASPIN (Homo sapiens, UniProt Q8TF76); experiment: kinase panel; type: biochemical
[9] = biological target: PI3K-BETA (Homo sapiens, UniProt P42338); experiment: kinase panel; type: biochemical
[10] = biological target: MER (Homo sapiens, UniProt Q12866); experiment: kinase panel; type: biochemical
MER, sequence (Q12866 21-999): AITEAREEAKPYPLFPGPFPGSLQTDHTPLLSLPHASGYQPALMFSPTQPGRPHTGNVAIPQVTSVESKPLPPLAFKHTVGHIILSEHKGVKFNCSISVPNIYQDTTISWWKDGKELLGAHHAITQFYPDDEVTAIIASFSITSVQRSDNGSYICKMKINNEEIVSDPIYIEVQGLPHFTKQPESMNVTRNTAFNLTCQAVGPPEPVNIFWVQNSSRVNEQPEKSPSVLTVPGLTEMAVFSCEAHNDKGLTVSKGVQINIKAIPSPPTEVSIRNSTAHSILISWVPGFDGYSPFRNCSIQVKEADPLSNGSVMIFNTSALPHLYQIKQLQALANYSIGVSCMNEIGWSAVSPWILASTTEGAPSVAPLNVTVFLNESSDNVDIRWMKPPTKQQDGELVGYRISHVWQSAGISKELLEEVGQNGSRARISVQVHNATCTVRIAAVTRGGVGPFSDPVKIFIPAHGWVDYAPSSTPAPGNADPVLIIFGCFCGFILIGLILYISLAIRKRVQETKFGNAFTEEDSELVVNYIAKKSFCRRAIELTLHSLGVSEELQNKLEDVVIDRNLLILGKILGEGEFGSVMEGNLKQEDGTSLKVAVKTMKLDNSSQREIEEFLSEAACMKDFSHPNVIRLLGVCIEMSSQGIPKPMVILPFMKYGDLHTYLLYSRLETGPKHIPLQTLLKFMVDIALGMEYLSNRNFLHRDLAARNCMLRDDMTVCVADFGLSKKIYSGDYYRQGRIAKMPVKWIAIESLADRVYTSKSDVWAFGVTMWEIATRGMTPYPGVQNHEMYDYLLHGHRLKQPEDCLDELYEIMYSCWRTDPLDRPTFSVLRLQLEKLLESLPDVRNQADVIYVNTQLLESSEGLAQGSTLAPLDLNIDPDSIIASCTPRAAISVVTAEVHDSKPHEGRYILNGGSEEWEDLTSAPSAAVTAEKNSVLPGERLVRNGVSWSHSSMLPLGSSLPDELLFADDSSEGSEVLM

[11] = biological target: AURORA-B (Homo sapiens, UniProt Q96GD4); experiment: kinase panel; type: biochemical
[12] = biological target: AXL (Homo sapiens, UniProt P30530); experiment: kinase panel; type: biochemical
AXL, sequence (P30530 26-894): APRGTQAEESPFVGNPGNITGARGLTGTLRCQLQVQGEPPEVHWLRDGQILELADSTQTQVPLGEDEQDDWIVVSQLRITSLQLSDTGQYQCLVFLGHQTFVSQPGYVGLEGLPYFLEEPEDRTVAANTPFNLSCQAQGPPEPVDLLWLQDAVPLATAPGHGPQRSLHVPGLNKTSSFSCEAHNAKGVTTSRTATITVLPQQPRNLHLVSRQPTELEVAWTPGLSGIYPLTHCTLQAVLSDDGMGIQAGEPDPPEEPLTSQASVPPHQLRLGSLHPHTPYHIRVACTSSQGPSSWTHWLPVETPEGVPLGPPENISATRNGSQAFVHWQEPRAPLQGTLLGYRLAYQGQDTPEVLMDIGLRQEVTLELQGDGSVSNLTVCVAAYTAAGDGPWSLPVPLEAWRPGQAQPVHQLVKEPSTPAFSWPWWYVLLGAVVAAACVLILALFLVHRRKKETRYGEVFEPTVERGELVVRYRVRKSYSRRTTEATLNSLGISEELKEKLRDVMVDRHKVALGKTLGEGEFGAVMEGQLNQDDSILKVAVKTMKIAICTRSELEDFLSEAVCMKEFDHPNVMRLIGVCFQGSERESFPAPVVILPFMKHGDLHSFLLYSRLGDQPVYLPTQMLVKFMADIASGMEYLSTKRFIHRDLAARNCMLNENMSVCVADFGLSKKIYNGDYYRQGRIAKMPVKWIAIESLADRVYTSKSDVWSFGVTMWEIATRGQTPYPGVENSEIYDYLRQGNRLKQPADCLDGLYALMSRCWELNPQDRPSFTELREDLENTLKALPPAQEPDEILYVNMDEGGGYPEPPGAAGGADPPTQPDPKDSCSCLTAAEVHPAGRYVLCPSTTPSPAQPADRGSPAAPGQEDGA

[13] = biological target: SPHK2 (Homo sapiens, UniProt Q9NRA0); experiment: kinase panel; type: biochemical
[14] = biological target: DYRK1B (Homo sapiens, UniProt Q9Y463); experiment: kinase panel; type: biochemical
[15] = biological target: MSK1 (Homo sapiens, UniProt O75582); experiment: kinase panel; type: biochemical
[16] = biological target: DYRK4 (Homo sapiens, UniProt Q9NR20); experiment: kinase panel; type: biochemical
[17] = biological target: MSK2 (Homo sapiens, UniProt O75676); experiment: kinase panel; type: biochemical
[18] = biological target: PKC-ALPHA (Homo sapiens, UniProt P17252); experiment: kinase panel; type: biochemical
[19] = biological target: BRSK2 (Homo sapiens, UniProt Q8IWQ3); experiment: kinase panel; type: biochemical
[20] = biological target: CAMK1A (Homo sapiens, UniProt Q14012); experiment: kinase panel; type: biochemical
[21] = biological target: PKC-GAMMA (Homo sapiens, UniProt P05129); experiment: kinase panel; type: biochemical
[22] = biological target: PKC-THETA (Homo sapiens, UniProt Q04759); experiment: kinase panel; type: biochemical
PKC-THETA, sequence (Q04759 whole entry): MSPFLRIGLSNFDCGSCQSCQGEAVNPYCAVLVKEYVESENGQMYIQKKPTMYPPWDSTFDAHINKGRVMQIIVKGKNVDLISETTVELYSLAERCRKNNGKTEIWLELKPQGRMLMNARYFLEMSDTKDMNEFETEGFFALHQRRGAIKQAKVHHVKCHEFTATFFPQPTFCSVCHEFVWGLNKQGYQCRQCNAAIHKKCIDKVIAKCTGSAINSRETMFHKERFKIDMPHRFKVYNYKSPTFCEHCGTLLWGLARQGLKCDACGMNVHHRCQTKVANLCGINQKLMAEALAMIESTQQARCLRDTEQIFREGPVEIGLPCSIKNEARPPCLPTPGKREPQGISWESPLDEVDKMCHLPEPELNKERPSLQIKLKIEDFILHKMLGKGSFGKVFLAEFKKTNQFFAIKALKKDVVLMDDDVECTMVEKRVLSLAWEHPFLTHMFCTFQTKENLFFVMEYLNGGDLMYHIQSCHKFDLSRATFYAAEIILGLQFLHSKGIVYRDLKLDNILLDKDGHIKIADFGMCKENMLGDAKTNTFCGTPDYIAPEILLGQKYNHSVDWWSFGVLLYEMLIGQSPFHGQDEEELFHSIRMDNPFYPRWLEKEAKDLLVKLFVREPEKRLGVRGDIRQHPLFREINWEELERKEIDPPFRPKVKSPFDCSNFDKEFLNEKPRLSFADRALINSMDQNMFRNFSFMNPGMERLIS

[23] = biological target: JNK1 (Homo sapiens, UniProt P45983); experiment: kinase panel; type: biochemical
[24] = biological target: TIE2 (Homo sapiens, UniProt Q02763); experiment: kinase panel; type: biochemical
[25] = biological target: JNK2 (Homo sapiens, UniProt P45984); experiment: kinase panel; type: biochemical
[26] = biological target: PLK1 (Homo sapiens, UniProt P53350); experiment: kinase panel; type: biochemical
PLK1, sequence (P53350 whole entry): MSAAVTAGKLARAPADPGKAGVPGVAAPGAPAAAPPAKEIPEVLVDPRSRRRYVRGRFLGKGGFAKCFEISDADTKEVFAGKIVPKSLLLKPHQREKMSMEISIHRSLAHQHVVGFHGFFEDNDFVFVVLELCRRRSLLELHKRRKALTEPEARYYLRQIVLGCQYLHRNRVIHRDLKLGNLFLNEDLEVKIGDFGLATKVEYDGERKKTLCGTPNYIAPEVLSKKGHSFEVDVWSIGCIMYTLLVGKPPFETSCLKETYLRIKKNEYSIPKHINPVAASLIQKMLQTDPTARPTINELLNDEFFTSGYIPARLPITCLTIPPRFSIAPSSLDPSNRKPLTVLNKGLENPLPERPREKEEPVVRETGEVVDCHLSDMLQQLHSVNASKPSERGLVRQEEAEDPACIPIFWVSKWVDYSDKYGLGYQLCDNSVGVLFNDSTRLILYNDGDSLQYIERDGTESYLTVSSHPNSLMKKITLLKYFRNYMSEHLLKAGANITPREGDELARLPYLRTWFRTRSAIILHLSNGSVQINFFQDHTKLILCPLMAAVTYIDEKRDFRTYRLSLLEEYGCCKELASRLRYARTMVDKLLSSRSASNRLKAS

[27] = biological target: FER (Homo sapiens, UniProt P16591); experiment: kinase panel; type: biochemical
[28] = biological target: CDK5-P25 (Homo sapiens, UniProt Q00535); experiment: kinase panel; type: biochemical
[29] = biological target: LOK (Homo sapiens, UniProt O94804); experiment: kinase panel; type: biochemical
[30] = biological target: P38-GAMMA (Homo sapiens, UniProt P53778); experiment: kinase panel; type: biochemical
[31] = biological target: PRKG2 (Homo sapiens, UniProt Q13237); experiment: kinase panel; type: biochemical
[32] = biological target: PAK1 (Homo sapiens, UniProt Q13153); experiment: kinase panel; type: biochemical
[33] = system: CK1; experiment: kinase panel; type: biochemical; details: CK1, 1 μM
[34] = biological target: COX-1 (Homo sapiens, UniProt P23219); experiment: COX-1 assay; type: biochemical
[35] = system: CYP3A4; experiment: CYP3A4 Induction Reporter Gene; type: cell-based; details: human, CYP3A4 induction reporter gene assay (cell line not given)
[36] = biological target: Pregnane X Receptor (PXR; SXR) (Homo sapiens, UniProt O75469); experiment: Pregnane X Receptor; type: binding
Pregnane X Receptor (PXR; SXR), sequence (O75469 whole entry, species assumed): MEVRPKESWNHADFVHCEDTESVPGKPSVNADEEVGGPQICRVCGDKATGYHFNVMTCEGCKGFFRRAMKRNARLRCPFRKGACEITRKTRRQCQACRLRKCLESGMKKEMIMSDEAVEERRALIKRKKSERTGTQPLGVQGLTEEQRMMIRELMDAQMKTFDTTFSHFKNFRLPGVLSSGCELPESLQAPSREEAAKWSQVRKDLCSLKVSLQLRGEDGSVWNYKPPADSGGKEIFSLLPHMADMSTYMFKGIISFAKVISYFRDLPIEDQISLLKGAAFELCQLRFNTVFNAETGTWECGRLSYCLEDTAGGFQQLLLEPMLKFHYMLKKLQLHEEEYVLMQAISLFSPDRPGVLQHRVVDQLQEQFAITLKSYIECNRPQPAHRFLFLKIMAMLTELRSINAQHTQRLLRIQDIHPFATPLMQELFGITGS

[37] = biological target: Serotonin 5HT2A (Homo sapiens, UniProt P28223); experiment: Serotonin 5HT2A calcium flux assay; type: cell-based
[38] = system: H3255 cells; experiment: Proliferation assay; type: cell-based
Procedure, shortened: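 Cells were maintained in 10% FBS/RPMI with penicillin/streptomycin and plated at 500 cells/well in 10% FBS RPMI. Serially diluted test compound was pin-transferred. Viability was read after 3 days by CellTiter-Glo luminescence and normalized to 0.1% DMSO-treated cells and empty wells. EC50 was obtained by non-linear regression curve fitting.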

[39] = system: L858R/T790M-mutant lung cancer (genetically engineered mice); experiment: Mouse efficacy study, tumor volume by MRI; type: in vivo; details: EAI045 alone 60 mg/kg oral once daily, 4 weeks
[40] = system: EGFR signaling in L858R/T790M/C797S mice; experiment: Pharmacodynamic study, western blotting of tumor nodules; type: in vivo, mouse; details: EAI045 in combination with cetuximab, 2 doses
Procedure, shortened: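 Transgenic mice were induced at 6 weeks: exon19del/T790M by doxycycline diet, L858R/T790M/C797S by intranasal Ad-Cre. […] Tumor nodules were lysed and protein-equalized for western blotting. Bands were detected by HRP chemiluminescence. Multiple independent tumors were analyzed.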

PDK1, sequence (O15530 whole entry): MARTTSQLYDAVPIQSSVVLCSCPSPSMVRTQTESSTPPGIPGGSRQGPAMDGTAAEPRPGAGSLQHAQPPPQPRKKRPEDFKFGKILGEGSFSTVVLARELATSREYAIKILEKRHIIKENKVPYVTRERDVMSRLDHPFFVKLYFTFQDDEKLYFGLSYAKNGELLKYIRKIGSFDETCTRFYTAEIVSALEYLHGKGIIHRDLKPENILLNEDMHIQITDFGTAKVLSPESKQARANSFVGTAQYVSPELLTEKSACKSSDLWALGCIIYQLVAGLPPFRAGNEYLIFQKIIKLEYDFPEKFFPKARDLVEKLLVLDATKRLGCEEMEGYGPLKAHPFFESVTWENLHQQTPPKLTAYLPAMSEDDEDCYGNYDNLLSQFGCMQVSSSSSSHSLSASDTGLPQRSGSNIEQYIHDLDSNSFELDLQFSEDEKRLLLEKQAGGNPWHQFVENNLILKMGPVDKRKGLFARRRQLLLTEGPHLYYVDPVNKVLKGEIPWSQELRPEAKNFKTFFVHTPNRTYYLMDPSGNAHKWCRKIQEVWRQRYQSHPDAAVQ

O=C(Nc1nccs1)C(c1cc(F)ccc1O)N1Cc2ccccc2C1=O (centres unmarked) [EAI045, 2-(5-fluoro-2-hydroxyphenyl)-2-(1-oxo-2,3-dihydro-1H-isoindol-2-yl)-N-(1,3-thiazol-2-yl)acetamide]
did not respond: tumor response [39]
1%: inhibition at 1 µM [8] | inhibition at 1 µM [16] | inhibition at 1 µM [29]
6%: inhibition at 1 µM [4]
> 10 µM: IC50 [35] | EC50 ([38]; Homo sapiens, NCI-H3255, 72 h, read-out: EC50 Proliferation)
effectively inhibited: phosphorylation of EGFR and downstream signaling proteins in tumors [40]
2%: inhibition at 1 µM [7] | inhibition at 1 µM [14] | inhibition at 1 µM [17] | inhibition at 1 µM [30]
7%: inhibition at 1 µM [26]
0%: inhibition at 1 µM [1] | inhibition at 1 µM [2] | inhibition at 1 µM [3] | inhibition at 1 µM [5] | inhibition at 1 µM [6] | inhibition at 1 µM [9] | inhibition at 1 µM [13] | inhibition at 1 µM [15] | inhibition at 1 µM [18] | inhibition at 1 µM [19] | inhibition at 1 µM [20] | inhibition at 1 µM [21] | inhibition at 1 µM [22] | inhibition at 1 µM [23] | inhibition at 1 µM [24] | inhibition at 1 µM [25] | inhibition at 1 µM [28] | inhibition at 1 µM [32] | % inhibition [33]
8%: inhibition at 1 µM [10] | inhibition at 1 µM [31]
7 µM: IC50 [36]
no anti-proliferative effect: anti-proliferative effect ([38]; H3255, concentrations as high as 10 μM)
4%: inhibition at 1 µM [11] | inhibition at 1 µM [12] | inhibition at 1 µM [27]
> 30 µM: IC50 [34] | IC50 [37]
